Test results from ChEMBL document CHEMBL1137534, “Synthesis and screening for acetylcholinesterase inhibitor activity of some novel 2-butyl-1,3-diaza-spiro[4,4]non-1-en-4-ones: derivatives of irbesartan key intermediate” (Bioorg Med Chem, 2007).

Legend:
Acetylcholinesterase [1] = target: Acetylcholinesterase (Electrophorus electricus, UniProt O42275); experiment: Inhibition of electric eel AChE by Ellman colorimetric assay
Outline: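 Electric eel AChE stock was kept frozen in 0.1 M KH2PO4 (pH 8). Assay used phosphate buffer pH 8.0, DTNB and 1.0 mM acetylthiocholine at 37 °C, after 10 min enzyme–inhibitor preincubation. A412 was read at 1-min intervals for 10 min. Inhibitor range was 0–200 nM. IC50 was taken at 50% inhibition; duplicates, mean reported.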

Acetylcholinesterase [2] = target: T1, Acetylcholinesterase (Rattus norvegicus, UniProt P37136); experiment: Inhibition of Wistar rat brain AChE by Ellman colorimetric assay
T1 sequence (P37136 whole entry): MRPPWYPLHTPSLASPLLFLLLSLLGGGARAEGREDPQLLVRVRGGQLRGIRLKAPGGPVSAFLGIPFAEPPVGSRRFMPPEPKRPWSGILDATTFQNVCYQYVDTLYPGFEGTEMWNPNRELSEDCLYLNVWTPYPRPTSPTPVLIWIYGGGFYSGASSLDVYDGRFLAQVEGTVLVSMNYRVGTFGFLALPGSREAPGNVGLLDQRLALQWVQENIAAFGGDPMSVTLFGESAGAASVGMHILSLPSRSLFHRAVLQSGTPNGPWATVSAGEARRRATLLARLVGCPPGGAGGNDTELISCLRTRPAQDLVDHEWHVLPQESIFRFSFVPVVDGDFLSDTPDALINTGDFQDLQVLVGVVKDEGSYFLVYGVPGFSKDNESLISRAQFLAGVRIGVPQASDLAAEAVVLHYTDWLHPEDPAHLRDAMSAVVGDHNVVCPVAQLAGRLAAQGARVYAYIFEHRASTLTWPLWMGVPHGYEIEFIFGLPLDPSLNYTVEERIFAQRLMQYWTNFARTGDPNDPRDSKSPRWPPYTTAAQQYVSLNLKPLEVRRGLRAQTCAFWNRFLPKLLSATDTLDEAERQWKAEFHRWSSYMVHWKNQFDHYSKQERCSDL
Outline: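 Rat brain homogenate as the enzyme source. Ellman method with DTNB and 1.0 mM acetylthiocholine at 37 °C. Enzyme, buffer, DTNB and inhibitor were preincubated 10 min before substrate was added. Absorbance at 412 nm was read every 1 min for 10 min. Inhibitor range was 0–200 nM. IC50 is the concentration giving 50% inhibition; duplicate means.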

Acetylcholinesterase [3] = target: Acetylcholinesterase (Homo sapiens, UniProt P22303); experiment: Inhibition of human serum AChE by Ellman colorimetric assay
Outline: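 Crude AChE was the supernatant of fresh volunteer blood mixed with 3.8% trisodium citrate (9:1) and spun at 3000 rpm, 0 °C, 20 min. Ellman assay with DTNB and 1.0 mM acetylthiocholine at 37 °C, after 10 min preincubation with inhibitor. A412 was followed over 10 min. Inhibitor range was 0–200 nM. IC50 is the 50% inhibition point; duplicate means.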

Sequence of Acetylcholinesterase (Electrophorus electricus, UniProt O42275) (O42275 whole entry): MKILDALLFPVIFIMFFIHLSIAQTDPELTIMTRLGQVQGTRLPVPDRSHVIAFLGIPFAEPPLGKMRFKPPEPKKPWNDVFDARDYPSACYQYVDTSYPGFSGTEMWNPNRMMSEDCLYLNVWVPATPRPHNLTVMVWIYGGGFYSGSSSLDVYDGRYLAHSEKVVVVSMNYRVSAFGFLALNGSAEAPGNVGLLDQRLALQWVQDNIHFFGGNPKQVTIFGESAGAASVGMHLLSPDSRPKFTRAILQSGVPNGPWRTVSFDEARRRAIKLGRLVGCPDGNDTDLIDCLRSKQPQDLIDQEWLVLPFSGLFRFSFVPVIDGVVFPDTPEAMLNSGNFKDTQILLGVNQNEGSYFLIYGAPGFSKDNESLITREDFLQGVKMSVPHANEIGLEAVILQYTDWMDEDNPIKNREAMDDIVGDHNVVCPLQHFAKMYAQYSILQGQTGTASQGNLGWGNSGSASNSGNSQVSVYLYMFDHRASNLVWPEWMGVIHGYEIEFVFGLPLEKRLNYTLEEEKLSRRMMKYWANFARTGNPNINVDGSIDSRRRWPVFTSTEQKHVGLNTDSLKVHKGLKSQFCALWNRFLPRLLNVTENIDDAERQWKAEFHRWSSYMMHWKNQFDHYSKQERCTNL
Sequence of Acetylcholinesterase (Homo sapiens, UniProt P22303) (P22303 whole entry): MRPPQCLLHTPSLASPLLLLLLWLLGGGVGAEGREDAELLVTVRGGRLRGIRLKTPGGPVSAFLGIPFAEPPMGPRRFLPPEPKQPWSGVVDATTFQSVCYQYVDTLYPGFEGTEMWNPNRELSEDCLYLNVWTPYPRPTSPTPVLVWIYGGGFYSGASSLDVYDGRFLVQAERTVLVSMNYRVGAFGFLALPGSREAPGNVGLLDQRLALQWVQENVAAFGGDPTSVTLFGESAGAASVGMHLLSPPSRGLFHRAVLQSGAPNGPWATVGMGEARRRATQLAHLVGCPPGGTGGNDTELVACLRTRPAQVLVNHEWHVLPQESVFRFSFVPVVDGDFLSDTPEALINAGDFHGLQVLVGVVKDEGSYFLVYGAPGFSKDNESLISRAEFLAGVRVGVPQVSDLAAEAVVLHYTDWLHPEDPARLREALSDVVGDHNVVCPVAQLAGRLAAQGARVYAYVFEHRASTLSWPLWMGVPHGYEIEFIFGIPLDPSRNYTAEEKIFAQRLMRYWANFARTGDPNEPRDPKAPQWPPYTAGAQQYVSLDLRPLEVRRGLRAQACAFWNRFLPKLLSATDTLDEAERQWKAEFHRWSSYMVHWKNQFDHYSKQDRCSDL

| SMILES | IC50 (Acetylcholinesterase [1]) | IC50 (Acetylcholinesterase [2]) | IC50 (Acetylcholinesterase [3]) |
| --- | --- | --- | --- |
| CCCCC1=NC2(CCCC2)C(=O)N1Cc1ccc(-c2ccccc2C(=O)OC(C)(C)C)cc1 | 277 nM | 271 nM | 269 nM |
| CCCCC1=NC2(CCCC2)C(=O)N1CC(=O)c1ccc(Cl)cc1 | 280 nM | 280 nM | 286 nM |
| CCCCC1=NC2(CCCC2)C(=O)N1Cc1cc(OC)c(OC)cc1Br | 80 nM | 77.5 nM | 82.5 nM |
| CCCCC1=NC2(CCCC2)C(=O)N1Cc1ccc(-c2ccccc2C(=O)OC)cc1 | 236 nM | 243 nM | 241 nM |
| CN(C)C(=O)Oc1cccc([N+](C)(C)C)c1 [NEOSTIGMINE BROMIDE] | 47.5 nM | 35 nM |  |
| CCCCC1=NC2(CCCC2)C(=O)N1Cc1cc2c(cc1C)OCO2 | 212 nM | 216 nM | 232 nM |
| CCCCC1=NC2(CCCC2)C(=O)N1Cc1ccc(Br)cc1 | 67.5 nM | 70 nM | 70 nM |
| CCCCC1=NC2(CCCC2)C(=O)N1Cc1ccc([N+](=O)[O-])cc1 | 149 nM | 134 nM | 135 nM |
| CCCCC1=NC2(CCCC2)C(=O)N1CCN1C(=O)c2ccccc2C1=O | 250 nM | 234 nM | 231 nM |
| CCCCC1=NC2(CCCC2)C(=O)N1Cc1ccc(-c2ccccc2C#N)cc1 | 90 nM | 90 nM | 82.5 nM |
